# Laboratory results: ChEMBL document CHEMBL3875213, “Quinolines: Microwave-assisted synthesis and their antifungal, anticancer and radical scavenger properties” (Bioorg Med Chem, 2017)
# The source made the active and inactive calls. No cut-off for these calls is given here.
# What was measured:
# [1] = system: Candida albicans; test: Growth inhibition of Candida albicans ATCC 10231 at 3.9 ug/ml incubated for 48 hrs under dark condition by broth microdilution assay relative to amphotericin B; assay type: functional; conditions: ATCC 10231, 48 h, read-out: GI
# Outline: (§1)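 Yeast broth microdilution (CLSI M27-A3), RPMI-1640, inoculum 1-5 x 10^3 CFU/mL, DMSO ≤1%, 48 h at 30 °C in a moist, dark chamber. […]. Triplicate; amphotericin B as positive control.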
# [2] = system: Candida albicans; test: Growth inhibition of Candida albicans ATCC 10231 at 7.81 ug/ml incubated for 48 hrs under dark condition by broth microdilution assay relative to amphotericin B; assay type: functional; conditions: ATCC 10231, 48 h, read-out: GI; outline: as §1
# [3] = system: Candida albicans; test: Growth inhibition of Candida albicans ATCC 10231 at 15.62 ug/ml incubated for 48 hrs under dark condition by broth microdilution assay relative to amphotericin B; assay type: functional; conditions: ATCC 10231, 48 h, read-out: GI; outline: as §1
# [4] = system: Candida albicans; test: Growth inhibition of Candida albicans ATCC 10231 at 31.25 ug/ml incubated for 48 hrs under dark condition by broth microdilution assay relative to amphotericin B; assay type: functional; conditions: ATCC 10231, 48 h, read-out: GI; outline: as §1
# [5] = system: Candida albicans; test: Growth inhibition of Candida albicans ATCC 10231 at 62.5 ug/ml incubated for 48 hrs under dark condition by broth microdilution assay relative to amphotericin B; assay type: functional; conditions: ATCC 10231, 48 h, read-out: GI; outline: as §1
# [6] = system: Candida albicans; test: Growth inhibition of Candida albicans ATCC 10231 at 125 ug/ml incubated for 48 hrs under dark condition by broth microdilution assay relative to amphotericin B; assay type: functional; conditions: ATCC 10231, 48 h, read-out: GI; outline: as §1
# [7] = system: Candida albicans; test: Growth inhibition of Candida albicans ATCC 10231 at 250 ug/ml incubated for 48 hrs under dark condition by broth microdilution assay relative to amphotericin B; assay type: functional; conditions: ATCC 10231, 48 h, read-out: GI; outline: as §1
# [8] = system: Candida albicans; test: Antifungal activity against Candida albicans ATCC 10231 incubated for 48 hrs under dark condition by broth microdilution assay; assay type: functional; conditions: ATCC 10231, 48 h
# Outline: (§2)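 Broth microdilution per CLSI M27-A3 in RPMI-1640. Inocula adjusted to 1-5 x 10^3 CFU/mL. Stocks in DMSO (≤1%), final 3.9-250.0 µg/mL. Incubated 48 h at 30 °C in a moist, dark chamber, read at OD 405. % inhibition computed from growth and sterility control wells, run in triplicate. MIC80/MIC50 taken from four-parameter logistic concentration-response curves; amphotericin B as positive control.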
# [9] = Antifungal activity against Cryptococcus neoformans ATCC 32264 incubated for 48 hrs under dark condition by broth microdilution assay; assay type: functional; outline: as §2
# [10] = Antiproliferative activity against human CCD-19Lu cells after 24 hrs by MTT assay; assay type: cell-based
# Outline: (§3)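 Cells grown in medium with 10% foetal bovine serum and 1% L-glutamine at 37 °C, 5% CO2, seeded at 1 x 10^5 cells/well. Exposed to compound at 1.0-1,000 µg/mL for 24 h. MTT added, absorbance read at 540 nm 3 h later. IC50 obtained by non-linear regression of viability data.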
# [11] = Antiproliferative activity against human NCI-H226 cells harboring TP53 mutant after 24 hrs by MTT assay; assay type: functional, cell-based; conditions: NCI-H226, 24 h; outline: as §3
# [12] = system: NCI-H226; test: Selectivity index, ratio of IC50 for human CCD-19Lu cells to IC50 for human NCI-H226 cells; assay type: functional
# Outline: (§4)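 Selectivity index equals IC50 in non-tumour CCD 19-Lu lung fibroblasts divided by IC50 in the tumour line. Both IC50s come from the 24 h MTT assay (read at 540 nm) over 1.0-1,000 µg/mL.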
# [13] = Antioxidant activity assessed as DPPH radical scavenging activity at 160 uM incubated for 30 mins under dark condition; assay type: functional
# Outline: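 Compound at 160 µM incubated with 100 µM DPPH in ethanolic medium, stirred in the dark for 30 min, read at 517 nm. Resveratrol as positive control. Three independent experiments, each in triplicate.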
# [14] = Antioxidant activity assessed as DPPH radical scavenging activity incubated for 30 mins under dark condition; assay type: functional
# Outline: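 DPPH (100 µM) in ethanolic medium, stirred 30 min in the dark, absorbance at 517 nm. Compound varied from 0 to 160 µg/mL to find the concentration scavenging 50% of radicals. Three independent experiments, each in triplicate.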
# [15] = Antioxidant activity assessed as fluorescent light-induced superoxide anion scavenging activity at 160 uM incubated for 10 mins by nitroblue tetrazolium dye based assay; assay type: functional
# Outline: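 Superoxide generated photochemically in 50 mM phosphate buffer pH 7.8 with 13 mM L-methionine, 75 µM nitroblue tetrazolium, 100 µM EDTA and 2 µM riboflavin. Compound at 160 µM. 10 min at 25 °C under fluorescent light; dark controls. Read at 575 nm. Resveratrol as positive control; three independent experiments in triplicate.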
# [16] = Antioxidant activity assessed as fluorescent light-induced superoxide anion scavenging activity incubated for 10 mins by nitroblue tetrazolium dye based assay; assay type: functional
# Outline: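 Riboflavin/light superoxide system: 50 mM phosphate pH 7.8, 13 mM L-methionine, 75 µM NBT, 100 µM EDTA, 2 µM riboflavin, compound 0-200 µg/mL. Fluorescent light for 10 min at 25 °C, dark controls, scavenging measured at 575 nm. Resveratrol as reference.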
# [17] = Antiproliferative activity against human TOV21G harboring wild type TP53 cells after 24 hrs by MTT assay; assay type: functional, cell-based; outline: as §3
# [18] = Antiproliferative activity against human Hep2C cells after 24 hrs by MTT assay; assay type: functional, cell-based; outline: as §3
# [19] = Selectivity index, ratio of IC50 for human CCD-19Lu cells to IC50 for human TOV21G cells; assay type: functional; outline: as §4
# [20] = Selectivity index, ratio of IC50 for human CCD-19Lu cells to IC50 for human Hep2C cells; assay type: functional; outline: as §4
# [21] = Potency index, ratio of resveratrol SC50 to compound SC50 for fluorescent light-induced superoxide anion scavenging activity
SMILES,inhibition of growth at 3.9 µg/mL [1],inhibition of growth at 7.81 µg/mL [2],inhibition of growth at 15.62 µg/mL [3],inhibition of growth at 31.25 µg/mL [4],inhibition of growth at 62.5 µg/mL [5],inhibition of growth at 125 µg/mL [6],inhibition of growth at 250 µg/mL [7],MIC50 [8],MIC80 [8],MIC50 [9],MIC80 [9],IC50 [10],IC50 [11],Ratio IC50 [12],Activity [13],SC50 [14],Activity [15],SC50 [16],IC50 [17],IC50 [18],other results
Brc1ccc2nc(C3CCCCC3)cc(-c3ccccc3)c2c1,0%,0%,0%,1.49%,3.29%,11.3%,37.2%,250 µg/mL,> 250 µg/mL,250 µg/mL,> 250 µg/mL,490 µM,91 µM,5,45 to 55%,118 µM,Active,> 250 µM,–,–,–
O=[N+]([O-])c1ccc2c(-c3ccccc3)cc(-c3ccccc3)nc2c1,3.42%,4.97%,7.07%,10.6%,19.8%,38.5%,54.8%,250 µg/mL,> 250 µg/mL,125 µg/mL,> 250 µg/mL,–,559 µM,–,–,–,–,–,–,–,–
COc1ccc2nc(-c3ccccc3)cc(-c3ccccc3)c2c1,0%,0%,4%,8.43%,12.2%,20.9%,57.2%,250 µg/mL,> 250 µg/mL,250 µg/mL,250 µg/mL,925 µM,57 µM,16,45 to 55%,168 µM,–,> 250 µM,110 µM,496 µM,Ratio IC50 [19]: 8; Ratio IC50 [20]: 1
Oc1ccc(-c2cc(-c3ccccc3)c3cc(Br)ccc3n2)cc1,2.41%,3.56%,4.5%,6.17%,9.63%,21.2%,45.8%,62.5 µg/mL,125 µg/mL,62.5 µg/mL,250 µg/mL,104 µM,8 µM,13,–,–,Active,–,–,105 µM,Ratio IC50 [20]: 0
Oc1cccc(-c2cc(-c3ccccc3)c3cc(Br)ccc3n2)c1,–,3.15%,4.08%,7.61%,11.2%,20.2%,40.9%,> 250 µg/mL,> 250 µg/mL,> 250 µg/mL,> 250 µg/mL,–,–,–,–,> 250 µM,Active,121 µM,–,–,Ratio [21]: 2
COc1cc(-c2cc(-c3ccccc3)c3cc(Br)ccc3n2)cc(OC)c1OC,0%,2.99%,7.32%,12.9%,20.8%,52.9%,82.7%,125 µg/mL,250 µg/mL,62.5 µg/mL,250 µg/mL,104 µM,61 µM,1,–,428 µM,–,> 250 µM,493 µM,–,Ratio IC50 [19]: 0
